Assay results of several laboratories.
Protocols differ between the studies behind these lines.
Target: Serine/threonine-protein kinase PAK 1 (PAK1, Homo sapiens, UniProt Q13153)

CCOC(=O)c1cc2cc(-c3cc(C(=O)NCc4ccc(C(=O)O)cc4)nn3C)ccc2[nH]1
remaining binding (cell-free assay, competition with immobilised ligand; 0.1 µM): 92%

O=C(Nc1cnn(-c2csc(C(=O)NC3COC3)c2)c1)Nc1c(F)cccc1Cl
remaining activity (enzyme activity, inhibitor; 5 µM): 81.2%

Nc1ncnc2occ(-c3ccc(NC(=O)Nc4cc(C(F)(F)F)ccc4F)cc3)c12
remaining signal (cell-free assay, inhibitor; 20 µM): 41%

Cc1ccc(NC(=O)c2ccc(C)c(C(F)(F)F)c2)cc1C#Cc1nn(C2CCC(O)CC2)c2ncnc(N)c12 (centres unmarked)
remaining signal (cell-free assay; 10 µM): 87%

Cc1ccc(Nc2nccc(N(C)c3ccc4c(C)n(C)nc4c3)n2)cc1S(N)(=O)=O
remaining signal (cell-free assay, inhibitor; 0.5 µM): 89.1%

Cc1ccc(C(=O)Nc2ccc(CN3CCN(C)CC3)c(C(F)(F)F)c2)cc1C#Cc1cnc2cccnn12
remaining activity (enzyme activity, inhibitor; 23.5 nM): 100%

Cc1c(NC(=O)c2cc(C(N)=O)nc3cc(F)ccc23)c(C(F)(F)F)nn1Cc1ccc(C(C)(C)C)cc1
remaining binding (cell-free assay, competition with immobilised ligand; 1 µM): 98%

Cc1sc(C(=O)NC2COC2)cc1-n1cc(NC(=O)Nc2c(F)cccc2Cl)cn1
remaining activity (enzyme activity, inhibitor; 10 µM): 104%

Cc1cnc(NC2CCOCC2)nc1-n1cnc(C(=O)NC(CN)c2cc(F)cc(Cl)c2)c1 (centres unmarked)
remaining activity (enzyme activity, inhibitor, radiometric; 1 µM): 51%

CCc1ccccc1C(=O)Nc1n[nH]c2c(C)c(F)c(C3C(C#N)=C(C)N(C)C(C)=C3C#N)cc12
remaining binding (cell-free assay, competition with immobilised ligand; 1 µM): 82%

CN(C)C1CCN(CC#Cc2nn(C3CCCC3)c3nc(NCc4ccccc4)ncc23)C1 (centres unmarked)
inhibition (enzyme activity, inhibitor, FRET; 10 µM): 1%

Cc1c(C(=O)O)cc(-c2ccc(C3CCNCC3)cc2)c2ccc(-c3ccc(C(F)(F)F)cc3)cc12
remaining binding (cell-free assay, competition with immobilised ligand; 1 µM): 100%

N#CCCc1ccc2c(c1)-c1[nH]c3ccc([N+](=O)[O-])cc3c1CC(=O)N2
remaining signal (cell-free assay; 0.5 µM): 52.1%

Cc1ccc(C(=O)NCc2ccsc2)cc1C#Cc1cn(C(C)C)c2ncnc(N)c12
activity vs control (enzyme activity, inhibitor; 1 µM): 82%

COc1cc2ncnc(Nc3ccc(Oc4ccccc4)c(C)c3C)c2cc1OC
inhibition (enzyme activity, inhibitor; 1 µM): 5%

CCOCCn1cc(C(=O)Nc2ccc(-n3nc(-c4cccnc4)cc3C(F)(F)F)cn2)ccc1=O
remaining binding (cell-free assay, competition with immobilised ligand; 1 µM): 96%

O=C1Nc2ccc(Cl)cc2C1=Cc1cc(Cl)c(O)c(Cl)c1
remaining signal (cell-free assay; 0.5 µM): 97.2%

COc1ccc2c(c1)O[C@@H](c1ccc(OC)c(OC)c1)C[C@H]2NC(=O)C1(c2ccc3c(c2)OC(F)(F)O3)CC1
remaining binding (cell-free assay, competition with immobilised ligand; 1 µM): 89%

CS(=O)(=O)Nc1cccc(-c2csc(NC(=O)CSc3nc4nccnc4c(=O)n3CCc3ccccc3)n2)c1
inhibition (enzyme activity, inhibitor; 10 µM): -2%

CC(C)(C)c1nc(-c2cccc(NS(=O)(=O)c3c(F)cccc3F)c2F)c(-c2ccnc(N)n2)s1
remaining activity (enzyme activity, inhibitor, radiometric; 1 µM): 91%
